MT1-MMP act inh: blocks activation of human MT1-MMP; P50281; HT1080 RFP-PRO-GFP cells, GFP/RFP ratio fluorescence, overnight; percent of plate control window, DMSO zero; GFP/RFP ratio change, % at 20 µM; hit rate 0.061% among 360,000; AID 651647;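 active = GFP/RFP ratio change of at least 30% with cell ATP level not reduced by more than half and red fluorescence within 50% of control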
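Assay system: RFP-PRO-GFP reporter HT1080 cells; read-out basis: GFP/RFP fluorescence ratio; benchmarks: DMSO wells and RFP-L50D-GFP cells; doses: 20 µM single dose, 1% DMSO; schedule: overnight cell settling, then overnight compound exposure, 37 °C, 5% CO2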
SKN-1 block: inhibitors of C. elegans SKN-1; hit rate 0.49% among 360,000; C. elegans VP596 Pgst-4::GFP/RFP ratio, acrylamide-induced, 24 h; inhibition, % at 21.8 µM;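 active = interference check ratio from 0.5 to 1.5 plus GFP to RFP signal ratio inhibition reaching or exceeding a fixed threshold, cut at about 30% in these data, passing the limit was not always enough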
PG9 Ab binder: small molecules binding HIV-1 gp120 antibody PG9. TR-FRET gp120-PG9 antibody binding. inhibition, % at 6.7 µM. hit rate 0.43% among 360,000; in the data active = inhibition above about 8.5%
NR2E3 ag-1: NR2E3 (human) agonism; hit rate 0.12% among 320,000; GST-NR2E3/biotin-RetCOR TR-FRET, 1536-well; inhibition of corepressor binding, % at 4.78 µM; AID 2300; Q9Y5X4;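 active = percent inhibition above the cutoff of mean plus 3 SD of all tested compounds, set per screening campaign, cut at about 20% in these data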;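 note: 0% = DMSO wells and 100% = biotin wells as full block of FRET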
Target sequence (Q9Y5X4 whole entry, looked up): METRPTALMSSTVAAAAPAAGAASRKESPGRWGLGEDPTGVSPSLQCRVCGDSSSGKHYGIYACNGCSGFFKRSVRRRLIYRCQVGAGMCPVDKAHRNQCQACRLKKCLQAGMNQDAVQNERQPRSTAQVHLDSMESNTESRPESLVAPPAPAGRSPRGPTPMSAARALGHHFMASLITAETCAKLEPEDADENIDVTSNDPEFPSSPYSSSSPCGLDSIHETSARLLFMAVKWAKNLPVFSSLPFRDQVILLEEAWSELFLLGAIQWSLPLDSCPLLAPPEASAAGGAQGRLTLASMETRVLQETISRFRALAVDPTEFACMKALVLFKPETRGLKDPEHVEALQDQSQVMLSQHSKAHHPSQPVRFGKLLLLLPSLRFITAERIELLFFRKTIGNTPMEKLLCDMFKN
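Material – GST-tagged NR2E3 plus biotinylated RetCOR corepressor · Quantity – NR2E3 fusion 1.35 nM · Times – 5 h incubation at 4 °C · Medium – pH 7.5 Tris-based buffer · Technique – TR-FRET, Eu(K)-anti-GST donor, streptavidin-D2 acceptor, ex 340, em 617/671 nm · Benchmarks – high control biotin, low control 0.6% DMSO · Format – 1536-well plates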
NR2E3 ag-2: activates human NR2E3 receptor | Q9Y5X4 | CHO-S Gal4-NCOR/VP16-NR2E3 two-hybrid, luciferase | inhibition of corepressor binding, % at 3.98 µM | hit rate 0.35% among 360,000;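 active = inhibition above the mean of all tested compounds plus 3 SD, cut at about 70% in these data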;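 note: 0% = DMSO with NR2E3 transfected cells and 100% = cells lacking NR2E3 construct; higher means lower luciferase signal from less NR2E3 corepressor binding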
NR1D1 modulator: Rev-erb alpha (human) modulation; AID 1259318; P20393; Rev-erbα–FITC-DNA binding, fluorescence polarization, 90 min; hit rate 0.79% among 370,000; activity, % at 10 µM;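 active = activity above about 14%, limit read from the data; passing the limit was not always enough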;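 note: 0% = DMSO wells with 35 nM protein and 100% = DMSO wells with 750 nM protein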
NR2E3 ag confirm: confirmation of human NR2E3 agonists | shares compounds with NR2E3 ag-2 | CHO-S mammalian two-hybrid NR2E3-NCOR, luciferase luminescence | inhibition, % at 3.98 µM | hit rate 51% among 2,300 | AID 624378;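 active = average inhibition above a cutoff equal to the mean inhibition of all tested compounds plus one SD, cut at about 70% in these data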;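 note: 0% = DMSO in NR2E3 cells and 100% = DMSO in cells lacking NR2E3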
GAL4-VP16 luc: reduces GAL4-VP16 reporter signal in NR2E3 counterscreen; shares compounds with NR2E3 ag-2; CHO-S GAL4-VP16 luciferase reporter, luminescence; inhibition, % at 3.98 µM; hit rate 29% among 2,300; AID 624379;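 active = mean inhibition above a cutoff equal to the average over all tested compounds plus one standard deviation, cut at about 70% in these data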;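 note: luciferase from a UAS reporter driven by GAL4-VP16 transactivation; 0% = DMSO with VP16-transfected cells and 100% = DMSO with cells lacking VP16; higher means less reporter light so more repression of VP16 activity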
* hit, by the source's call; . = no result given. This is a sample that favours compounds with a hit; in the whole collection about 1.9% have one here.

SMILES	MT1-MMP act inh	SKN-1 block	PG9 Ab binder	NR2E3 ag-1	NR2E3 ag-2	NR1D1 modulator	NR2E3 ag confirm	GAL4-VP16 luc
O=C(NCc1ccccc1)[C@@H]1CCCN1C(=O)[C@H]1CCCN1C(=O)c1ccccc1Cl	.	.	-1	.	.	-2	.	.
Nc1[nH]c(C(=O)c2ccc(Br)cc2)c(-c2ccncc2)c1C(=O)c1ccccc1	.	.	-1	.	.	-2	.	.
CC(=O)N1CCc2cc(S(=O)(=O)N3CCc4ccccc43)ccc21	11	-8	0	2	74*	3	51	47
Cc1ccc(NC(=O)C2(C)CCN2C(=O)Cc2ccc(-c3ccccc3)cc2)cc1 (stereo not given)	-2	6	-2	.	69	0	88*	68
OC(c1cccc(OCc2ccccc2)c1)c1nnc(-c2ccccc2)o1 (stereo not given)	1	-4	1	2	87*	-3	92*	76*
Cc1ccc(S(=O)(=O)c2ccc([N+](=O)[O-])o2)cc1	15	10	-1	.	66	1	92*	13
CCCCCCN1CCS(=O)(=O)N(Cc2ccc(OC)cc2)C(C(=O)OC)C1 (stereo not given)	.	.	.	.	.	-1	.	.
O=C(Nc1ccc(N2CCN(C(=O)c3ccccc3)CC2)cc1)c1ccc2c(c1)OCO2	0	3	-2	1	66	-2	85*	46
COCC(C)n1c(C)cc(C(=O)CSc2nc3ccccc3c(=O)[nH]2)c1C (stereo not given)	1	-1	0	1	51	-2	64	52
Cc1ccc(S(=O)(=O)Nc2cccc3cccnc23)cc1	2	-23	0	2	97*	6	46	5
O=C(NCc1ccccc1)[C@H]1CCCN1C(=O)[C@H]1CCCN1C(=O)c1ccc(Cl)cc1	.	.	-2	.	.	8	.	.
COc1ccc(CNC(=O)c2c(C)oc3c2C(=O)c2ccccc2C3=O)cc1	-1	-12	1	-2	66	10	98*	50
CC(C)OC(=O)[C@@H](Cc1ccccc1)N[C@H](/C=C/c1ccccc1)[C@@H](O)Cc1ccccc1	.	.	-1	.	.	5	.	.
C=CCN1C(=O)[C@H](CC(=O)NCC23CC4CC(CC(C4)C2)C3)[C@@]2(C(=O)OC)CCCCC=C12	.	.	.	.	.	2	.	.
CN1CC[C@@H]2CN(S(=O)(=O)c3ccccc3)[C@H](c3ccccc3Br)C[C@@H]21	.	.	-1	.	.	-4	.	.
COc1ccc(-c2nnc(NC(=O)c3cccs3)s2)c(OC)c1	-1	-5	0	-3	-16	3	.	.
COC(=O)C1C2CC3c4[nH]c5cc(OC)ccc5c4CCN3CC2CC(O)C1OC (stereo not given)	-4	7	-2	.	1	-2	.	.
COc1ccc(CC2C(=O)NC(C)C(=O)N(C)C3Cc4ccc(cc4)Oc4cc(ccc4O)CC(C(=O)NC(C)C(=O)NC(C)C(=O)N2C)N(C)C3=O)cc1 (stereo not given)	-45	19	0	.	103*	4	99*	96*
COc1ccccc1NC(=O)CSc1nnnn1-c1ccc2c(c1)OCO2	2	6	0	-1	69	-1	64	9
COc1ccc(-c2csc(NC(=O)c3ccccc3NS(=O)(=O)c3ccc(F)c(F)c3)n2)cc1	-12	9	-1	2	98*	3	101*	91*
Cc1ccc2nc(-c3ccncc3)c(Nc3ccccc3)n2c1	6	12	1	-4	-16	1	.	.
CCCC[C@H]1C2CC(OC(=O)Nc3cccc(F)c3)C(C2)[C@H]2CCCCN21 (stereo not given in full)	.	.	.	.	.	-3	.	.
[O-][n+]1c2c(c3c4non(O)c4ccc31)CCCC2	11	16	-3	-3	70	0	65	36
C=CCN1C(=O)[C@@H](CC(=O)NCCCOC)[C@]2(C(=O)OC)CCCCC=C12	.	.	.	.	.	-1	.	.
COc1cccc(OCc2cc(C(=O)N3CCC(c4ccncc4)CC3)no2)c1	1	4	0	0	85*	1	89*	80*
SMILES	MT1-MMP act inh	SKN-1 block	PG9 Ab binder	NR2E3 ag-1	NR2E3 ag-2	NR1D1 modulator	NR2E3 ag confirm	GAL4-VP16 luc
N/C(=N\OC(=O)c1ccc(Br)cc1)c1ccccc1	-1	24	-2	2	-50	-5	.	.
CC(=O)N1C[C@@H](CO)[C@@H]2C[C@H]1c1ccccc1N2C	.	.	-2	.	.	2	.	.
COc1ccc(CCNC(=O)Cn2nc(-c3ccccc3)ccc2=O)cc1	.	.	.	.	.	3	.	.
O=C(CSc1nc2ccccc2c(=O)n1-c1ccc(F)cc1)Nc1ccc(N2CCOCC2)cc1	-2	2	0	2	-12	-5	.	.
COc1ccccc1NS(=O)(=O)c1ccc(-c2cnc(C3CC3)o2)cc1	-2	12	0	-2	38	3	.	.
COC(=O)[C@]12C[C@H](CC(=O)NCCC(C)C)C(=O)N(Cc3cccc4ccccc34)C1=C[C@H](COCc1ccccc1)O[C@@H]2C	.	.	.	.	.	2	.	.
COc1ccc(S(=O)(=O)N2CCN(c3ncccn3)CC2)cc1	-1	6	1	1	-4	1	.	.
O=C(Nc1ccc([N+](=O)[O-])cc1)Nc1ccc(OC(F)F)c(Cl)c1	-32	0	0	6	98*	4	99*	94*
CC1(C)CC(=Cc2cc(O)ccc2[N+](=O)[O-])C(=O)c2ccccc21	7	8	.	.	98*	.	99*	71*
CCOc1ccc(Cl)cc1-c1cc(C(=O)NC2CCCCC2)[nH]n1	-3	10	0	.	-16	-5	.	.
Cc1csc(SCC(=O)Nc2sc3c(c2C#N)CCC3)n1	.	-5	1	-1	1	-6	.	.
Cc1ccc(NS(=O)(=O)c2ccc(-c3cnc(C4CC4)o3)cc2)c(C)c1	-1	-5	0	2	79*	7	56	34
Cc1ccccc1Cn1c(C)nc2ccccc21	9	2	0	-2	62	5	93*	82*
COc1cccc(NS(=O)(=O)c2ccc3c(c2)CCN3C(C)=O)c1	-6	-2	-1	-1	67	-7	62	59
CCOC(=O)c1sc(Nc2ccccc2)nc1C	1	4	-1	1	-124	2	.	.
Cc1ccc(S(=O)(=O)N2CCOCC2)cc1NC(=O)c1cc(-c2ccccn2)nc2ccccc12	6	-1	-1	3	-16	-6	.	.
